# Screening results: PubChem, Broad Institute
# PGC1a acetyl inh = inhibitors of PGC1a acetylation signal, primary screen, cell-based, U2OS, AlphaScreen, inhibitor mode; AlphaScreen anti-acetyl-lysine; with virally co-expressed GCN5 acetyltransferase; inhibition, % at 15.6 µM; 0.17% of 350,000 active; AID 651687, 2012;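 active = every replicate shows inhibition of at least 40%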;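 also: 0% = neutral control wells and 100% = positive control wells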
# CAL PDZ FP-1 = CAL PDZ peptide-binding inhibitors, primary screen, biochemical, fluorescence polarization, Cer-tagged CAL PDZ, HTS | 0.02% of 330,000 active | Golgi-associated PDZ and coiled-coil motif-containing protein (Homo sapiens), Q9HD26 | inhibition, % at 20 µM | purified CAL PDZ, TMR-peptide fluorescence polarization, 1 h;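 active = highest replicate inhibition of at least 40%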;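 also: plate controls were DMSO neutral control wells for no effect and unlabeled competitor peptide control wells for full effect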
#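 Read-out basis: mP drop reported as inhibition | Assay system: Tagged CAL PDZ protein CerCALP, purified | Benchmarks: Unlabelled peptide for full inhibition, DMSO wells as neutral | Schedule: 1 h incubation at room temperature before polarization reading | Buffer or medium: Sodium phosphate/NaCl buffer pH 7.4 with TCEP, IgG, Thesit | Doses: Single point, 20 µM | Measured by: Fluorescence polarization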
# CAL PDZ FP-2 = untagged CAL PDZ binding inhibitors, primary screen, biochemical, fluorescence polarization, HTS; Golgi-associated PDZ and coiled-coil motif-containing protein (Homo sapiens), Q9HD26; purified CAL PDZ, TMR-peptide fluorescence polarization, 1 h; inhibition, % at 24.9 µM; 0.92% of 300,000 active; AID 602252, 2012;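 active = mean inhibition of at least 30% with at least half of replicates also reaching 30%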;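 also: 0% = DMSO neutral control and 100% = excess unlabeled competitor peptide PRC23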
# F508del corr = F508del CFTR correction, initial screen, CFBE line, single point; CFBE cells, YFP halide quenching; stimulated with forskolin plus potentiator P3; % fluorescence drop versus neutral controls; activity (quench increase), % at 7.58 µM; 0.36% of 350,000 active; AID 720511, 2013;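 active = mean added fluorescence quench of at least 8% versus neutral control, with both replicates also reaching 8%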;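 also: cells transiently co-express mutant CFTR-F508del with the halide-sensitive YFP; corrector assay measuring rescue of mutant channel to the surface after 24 h compound exposure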
# miR122 inh = miR-122 Renilla sensor signal increase in Huh7, primary screen, miR-122 inhibitor project, cell-based, single point, plate reader | activation (reporter increase), % at 12.5 µM | 0.3% of 340,000 active | Huh7 miR-122 Renilla luciferase sensor, 48 h; neutral wells = 0, positive control = 100 | AID 602342, 2012;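 active = mean replicate activation score at least 90 and every replicate individually at or above 90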;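 also: higher luciferase means less miR-122 activity so hits act as miR-122 inhibitors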
# ARNT TACC3 PPI = disruptors of ARNT/TACC3 protein interaction, primary screen, biochemical, AlphaScreen, single concentration. 0.66% of 390,000 active. inhibition, % at 9.99 µM. AlphaScreen His-ARNT PAS-B/GST-TACC3 binding, luminescence; TACC3 fragment carries E629A point mutation. Transforming acidic coiled-coil-containing protein 3 (Homo sapiens), Q9Y6A5;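 active = mean inhibition of replicates at least 50% and at least half of replicates each reaching 50%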;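 also: 0% = complete ARNT plus TACC3 wells and 100% = ARNT alone without TACC3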
# Starred values were filed as active, the others as inactive; / = not tested or not shown; [ ] = remark or other dose. Compounds with a hit are over-represented: about 1.7% of the library has one in this group of screens.
SMILES,PGC1a acetyl inh,CAL PDZ FP-1,CAL PDZ FP-2,F508del corr,miR122 inh,ARNT TACC3 PPI
O=C(NN=Cc1ccc(O)cc1O)c1ccccc1NS(=O)(=O)c1cccs1,9,0,-2,2,-7,47*
CO[C@@H]1CN(C)C(=O)c2cc(NS(C)(=O)=O)ccc2OC[C@@H](C)N(C(=O)NC(C)C)C[C@H]1C,4,/,/,-1,8[16.7 µM],0
CCN(CC)CCCNC1=C(Cl)C(=O)c2ccccc2C1=O,18,0,3,4,-14,15*
C[C@H](CO)N1C[C@H](C)[C@H](CN(C)Cc2ccc(C(F)(F)F)cc2)Oc2c(NC(=O)Nc3cccc4ccccc34)cccc2C1=O,-13,/,/,1,9[16.7 µM],15
O=C(N/N=C/c1ccccn1)c1cccc(S(=O)(=O)Nc2ccccc2Cl)c1,-2,-1,0,-2,/,65*
Cc1cc[n+](C(C)C(=O)c2ccc(Cl)cc2)cc1 (stereo unspecified),8,0,-3,0,0,56*
O=C(/C=C/c1ccc([N+](=O)[O-])cc1)NC1CC2CCC1C2 (stereo unspecified),/,-2,21,-1,/,-6
O=C(C=Cc1ccccc1)c1cc(Br)ccc1O,/,21,81*,0,-5,-8
O=C(NN=Cc1ccccc1O)c1cccc([N+](=O)[O-])c1,40,1,-5,11*,-3,-5
C[C@@H](NC(=O)C[C@H]1CC[C@H](NC(=O)C2CC2)[C@@H](CO)O1)c1ccccc1,6,/,/,-5,/,7
O=C1CSC(=S)N1/N=C/c1ccc(O)c(O)c1O,1,0,7,/,-4,98*
CC1=C(C(=O)OC(C)C)C(c2ccc(N(C)C)cc2)C2=C(CC(C)(C)CC2=O)N1 (stereo unspecified),0,2,1,/,150*,0
CC(=O)Nc1ccc(S(=O)(=O)NC(CC(=O)NCCC2=CCCCC2)C(C)C)cc1 (stereo unspecified),-5,0,45*,/,-2,4
COc1ccc(NC(=O)N(C)C[C@H]2OCCCC[C@H](C)Oc3ccc(NC(=O)C4CCCCC4)cc3C(=O)N([C@@H](C)CO)C[C@@H]2C)cc1,0,/,/,-2,16[16.7 µM],1
C=CC[C@H](CC(=O)N(CCO)Cc1ccccc1)C(=O)N[C@H](COC(=O)[C@@H](CC=C)CC(=O)OC(C)(C)C)Cc1c[nH]c2ccccc12,-4,0,-3,1,9,-7
CN(Cc1nccn1C)C(=O)c1cc(COc2ccc3ncccc3c2)on1,3,25,42*,-4,/,7
CC1(C(=O)NCc2cccs2)Cc2c(-c3ccc4c(c3)OCO4)ccnc2O1 (stereo unspecified),-29,/,/,9.5*,17,/
CN(CCOc1ccc(Cl)cc1)C(=O)c1cccc(S(=O)(=O)N2CCN(c3ccccc3)CC2)c1,/,0,-7,8.6*,/,-2
O=C(CCSc1nnc(-c2ccco2)o1)Nc1ccccc1,-5,/,-7,/,-4,0
CC1CCN(C(=O)CSc2nnc(CNC(=O)c3ccc(S(=O)(=O)N(C)C)cc3)o2)CC1,/,0,55*,2,-6,3
Cc1ccc(S(=O)(=O)Nc2ccc3c(c2)nc(CCN2CCOCC2)n3C)cc1,6,-2,32*,-3,-6,2
Cc1ccc(C(C)C)cc1OCC(=O)Nc1nnc(C2CC2)s1,6,0,-6,-3,3,-6
Cc1nn(C)c(C(=O)Sc2cccc(Cl)c2)c1[N+](=O)[O-],3,-1,95*,-33,/,-4
COc1cccc(NC(=O)CSc2nc(C)cs2)c1,5,-1,-8,/,-5,-11
O=C(CSc1nnc2ccc(-c3ccccn3)nn12)Nc1ccc(F)cc1F,/,-2,-2,-1,/,-2
SMILES,PGC1a acetyl inh,CAL PDZ FP-1,CAL PDZ FP-2,F508del corr,miR122 inh,ARNT TACC3 PPI
Cc1ccc(NC(=S)NC(C)CCc2ccccc2)cc1C (stereo unspecified),/,-1,-1,/,/,-3
COCC(=O)N(C)C[C@@H]1Oc2ncc(-c3ccc(C)cc3)cc2C(=O)N([C@@H](C)CO)C[C@@H]1C,9,/,/,-1,-6[16.7 µM],-10
CCOC(=O)N1CCC(N2C(=O)c3ccccc3C2Nc2ccc(S(=O)(=O)N(CC)CC)cc2)CC1 (stereo unspecified),3,-1,67*,-2,/,-1
CCCCSc1cc(C)nc(N)n1,/,-3,39*,-1,/,-2
CCOC(=O)c1ccc(S(=O)(=O)NCC(C)(C)N2CCOCC2)cc1,/,1,56*,0,/,-2
O=C(C1CCC1)N1CCCCN2[C@@H](CO)[C@H](c3ccc(C#CC4CCCC4)cc3)[C@@H]2C1,-22,/,/,1,-28[16.7 µM],12
Clc1cccc(Cl)c1NC1=NCCC1,-15,-1,15,/,-8,-2
C[C@H](CO)N1C[C@H](C)[C@@H](CN(C)Cc2ccc(F)cc2)Oc2ncc(-c3ccncc3)cc2C1=O,-5,/,/,-2,20[16.7 µM],9
Cc1ccc(Cn2c(N)c(S(=O)(=O)c3cccs3)c3nc4ccccc4nc32)cc1,-12,1,-6,/,27,12
CN(C)CCCNC(=O)C[C@@H]1CC[C@@H](NS(=O)(=O)c2ccc(F)cc2)[C@H](CO)O1,-1,/,/,-1,/,4
Cc1noc(C)c1S(=O)(=O)Nc1ccc2c(c1)C(=O)N([C@H](C)CO)C[C@@H](C)[C@H](CN(C)Cc1ccncc1)O2,-2,/,/,0,-1[16.7 µM],-2
O=C(C1CC1)N1CCN(c2ccc([N+](=O)[O-])cc2)CC1,-3,/,/,0,2,/
CCOC(=O)c1c2c(n(Cc3ccccc3)c1C)C(=O)C(=O)c1ccccc1-2,/,-3,/,2,/,0
NNC(=O)c1nc[nH]c1C(=O)Nc1ccccn1,/,0,/,0,/,48*
C[C@H](CO)N1C[C@H](C)[C@H](CN(C)CC2CCCCC2)Oc2ccc(NC(=O)Nc3cccc4ccccc34)cc2CC1=O,31,/,/,1,7[16.7 µM],10
